# Source: PubChem BioAssay
# A selection: hits, their analogues and other compounds. The true share with any hit is near 2%.
# MBD2 inh: inhibitors of MBD2 binding to methylated DNA, primary screen, biochemical, TR-FRET, DNA-binding domain, human; Methyl-CpG-binding domain protein 2 (Homo sapiens), Q9UBB5; MBD2 binding to methylated oligonucleotide; inhibition, % at 4.4 µM; 0.31% of 370,000 active; in the data active means inhibition above about 13%
# UHRF1 binding: UHRF1 methylated DNA binding inhibitors, primary screen, counter-screen for MBD2 inhibitor project, biochemical, TR-FRET, human UHRF1, single concentration. UHRF1 binding to methylated oligo. inhibition, % at 4.4 µM. 0.75% of 370,000 active; in the data active means inhibition above about 21%;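 further: UHRF1 SRA domain binding a hemimethylated CpG hairpin DNA probe; 0% = median of test compound wells and 100% = reference inhibitor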
# TDP2 inh: human TDP2 enzyme inhibitors, primary screen, biochemical, epi absorbance, recombinant enzyme | Tyrosyl-DNA phosphodiesterase 2 (Homo sapiens), O95551 | T5PNP hydrolysis, p-nitrophenol absorbance 415 nm | inhibition, % at 12.8 µM | 0.34% of 370,000 active | AID 720702, 2013;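 active means inhibition above the mean of all tested compounds plus 3 SD, set per campaign, cut at about 25% in these data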;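 further: 0% = DMSO with enzyme and 100% = buffer with substrate but no TDP2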
# Target sequence (O95551 whole entry, looked up): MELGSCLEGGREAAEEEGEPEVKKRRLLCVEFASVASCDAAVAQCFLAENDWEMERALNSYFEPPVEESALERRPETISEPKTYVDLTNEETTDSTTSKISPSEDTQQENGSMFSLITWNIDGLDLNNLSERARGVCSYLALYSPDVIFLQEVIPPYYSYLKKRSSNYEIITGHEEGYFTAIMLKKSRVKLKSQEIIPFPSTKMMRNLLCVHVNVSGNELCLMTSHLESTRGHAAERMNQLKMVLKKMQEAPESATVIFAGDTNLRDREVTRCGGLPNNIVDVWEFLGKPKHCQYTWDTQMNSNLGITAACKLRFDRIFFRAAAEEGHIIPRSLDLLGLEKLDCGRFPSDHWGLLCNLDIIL
#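 System – recombinant human TDP2 · Amount – 120 nM TDP2 per well · Buffer or medium – Mg2+-containing Tris-HCl buffer, pH 7.5 · Reagent – T5PNP substrate, 5 mM · Dosing – 12.8 µM single point, 1% DMSO · Incubation – 2 h at 37 °C · Measured by – epi absorbance · Read-out basis – percent inhibition · Benchmarks – high control without enzyme, low control DMSO plus TDP2 · Repeats – singlicate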
# LEDGF integ inh: blockers of LEDGF/p75-dependent integrase strand transfer – biochemical, TR-FRET, high throughput, primary screen; HIV-1 integrase (with human LEDGF/p75); TR-FRET IN-LEDGF/p75 DNA integration, Eu/Cy5; inhibition, % at 3.7 µM; 0.64% of 370,000 active; AID 743269, 2014;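 active means inhibition above the screen-wide mean plus 3 SD, cut at about 13% in these data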;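 further: signal is the Cy5 over europium emission ratio at 671 and 618 nm; 0% = plate median of compound wells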
# ARFGAP1 inhibitor: inhibitors of rat ARFGAP1 GAP activity, primary screen, biochemical, fluorescence polarization, GDP tracer; ADP-ribosylation factor GTPase-activating protein 1 (Rattus norvegicus), Q62848; inhibition, % at 16.5 µM; 0.26% of 360,000 active; Arfgap1-stimulated ARF1 GTP hydrolysis, GDP FP detection;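 active means inhibition above a per-plate limit, mean inhibition of low control wells plus 3 SD, cut at about 25% in these data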;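 further: 0% = DMSO wells with enzyme and 100% = wells lacking Arfgap1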
#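 Material – truncated rat Arfgap1 GAP domain · Buffer or medium – HEPES-based buffer, pH 7.5 · Reagent – human ARF1(Δ1-17)-GTP substrate · Dosing – 16.5 µM single point, 1.26% DMSO · Schedule – GTP hydrolysis reaction 2 h at 25 °C · Technique – GDP detection by fluorescence polarization · Benchmarks – No-Arfgap1 wells (100%) versus DMSO full-reaction wells (0%) · Repeats – single replicate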
# ASAP1 inh: inhibitors of human ASAP1 ArfGAP activity, primary screen, biochemical, fluorescence polarization; 0.19% of 360,000 active; inhibition, % at 16.5 µM; Arf-GAP with SH3 domain, ANK repeat and PH domain-containing protein 1 (Homo sapiens), …; ASAP1-stimulated ARF1 GTP hydrolysis, GDP FP detection; in the data active means inhibition above about 25%;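 further: 0% = vehicle with enzyme and substrate and 100% = no enzyme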
# ARFGAP1 confirm: ARFGAP1 inhibitor hit confirmation, biochemical, fluorescence polarization, triplicate | shares compounds with ARFGAP1 inhibitor | ARFGAP1-stimulated ARF1 GTP hydrolysis, GDP tracer FP | inhibition, % at 16.5 µM | 30% of 890 active;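 active means average inhibition over triplicates above the hit cutoff set in the earlier primary screen, cut at about 25% in these data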;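 further: 0% = Arfgap1 plus ARF1-GTP with DMSO and 100% = wells lacking Arfgap1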
# * hit, by the source's call; / = no result shown; + = active, no number.
SMILES,MBD2 inh,UHRF1 binding,TDP2 inh,LEDGF integ inh,ARFGAP1 inhibitor,ASAP1 inh,ARFGAP1 confirm
O=C(O)CC1(C(=O)O)CC2C=CC1C2 (centres undefined),3,-3,1,-2,25*,8,1
COC(=O)C(C(=O)OC)[C@H]1C=C[C@@H](C(=O)NS(=O)(=O)c2ccc(C)cc2)N(C(C)=O)C1,-1,5,-4,0,/,/,/
CSC1=NSC2=NC(=O)/C(=C/c3coc4ccccc4c3=O)C(=N)N12,1,-8,-8,3,-6,4,/
CCn1c(CSc2nc3ccccc3s2)nnc1SCC(=O)c1ccc(O)c(O)c1,1,4,-1,5,32*,-8,-1
C=CCOC(=O)N[C@H](c1cccc(OC)c1)[C@H](C)/C=C/CC(=O)OC,7,1,0,6,/,/,/
O=C(Oc1cccnc1)c1ccccc1[N+](=O)[O-],-8,-3,-2,-4,25*,-14,6
Cc1cc(-c2nnc(CCC(=O)NCC(C)c3ccccc3)o2)no1 (centres undefined),-1,1,-10,0,13,12,/
O=C(N/N=C/c1cccnc1)c1cc2ccccc2o1,3,-1,2,-1,18,1,/
CC(NCc1ccco1)C(=O)N1CCCN(C)CC1 (centres undefined),1,-1,3,5,/,/,/
COC(=O)[C@]12C[C@H](CC(=O)NCC34CC5CC(CC(C5)C3)C4)C(=O)N(Cc3ccco3)C1=C[C@H](COCc1ccccc1)O[C@@H]2C,-5,-2,-2,-4,/,/,/
CCNC(=O)N1c2ccc(OCC)cc2C(C)=CC1(C)C,-1,-7,11,7,7,-4,/
Cc1c(C)n(-c2ccccc2)c2ncnc(NCCN(C)C)c12,2,8,-18,1,25*,11,-4
COC(=O)C1=C(C)N(Cc2cccc(C(F)(F)F)c2)C(=NCc2ccccc2C(F)(F)F)NC1c1cccc(F)c1 (centres undefined),0,-2,-13,-2,27*,-2,13
NC(=O)c1ccc(N=C2C(=O)Nc3ccc([N+](=O)[O-])cc32)cc1,-10,8,44*,4,37*,40*,9
O=C(Cn1c(=O)oc2ccccc21)Nc1ccc(Cl)cc1Cl,-3,2,-8,3,25*,-8,-2
COc1ccc(-c2[nH]ncc2/C=N/NC(=O)c2cccc([N+](=O)[O-])c2)cc1OC,0,-1,0,-2,26*,22,52*
Cc1nn(-c2ccccc2)c(N)c1N=Nc1cccc(S(=O)(=O)N2CCOCC2)c1,-3,-1,-7,-4,29*,5,6
Cc1cc(Br)cn2c(Cc3cccc(Cl)c3)c(-c3ccco3)nc12,3,15,1,5,-2,3,/
Cc1cccc(NC(=O)C2C(c3ccccc3)C2(Cl)Cl)c1 (centres undefined),11,5,-8,0,28*,-1,9
C[C@H]1[C@@H](N(C)Cc2ccccc2)CC[C@@]23CCCN2C(=O)CCC[C@@H]13,-5,2,-4,1,/,/,/
